ChEMBL document CHEMBL4118265, “A cascade synthesis, in vitro cholinesterases inhibitory activity and docking studies of novel Tacrine-pyranopyrazole derivatives” (Bioorg Med Chem Lett, 2018)

Legend:
Acetylcholinesterase = Acetylcholinesterase (Electrophorus electricus, UniProt O42275); assay: Inhibition of electric eel AChE using acetylthiocholine iodide as substrate preincubated for 15 mins followed by substrate addition measured every 5 mins for 15 mins by spectrophotometric method
Cholinesterase = Cholinesterase (Equus caballus, UniProt P81908); assay: Inhibition of horse serum BChE using butyrylthiocholine chloride as substrate preincubated for 15 mins followed by substrate addition measured every 5 mins for 15 mins by spectrophotometric method
Chain of Cholinesterase (P81908 whole entry): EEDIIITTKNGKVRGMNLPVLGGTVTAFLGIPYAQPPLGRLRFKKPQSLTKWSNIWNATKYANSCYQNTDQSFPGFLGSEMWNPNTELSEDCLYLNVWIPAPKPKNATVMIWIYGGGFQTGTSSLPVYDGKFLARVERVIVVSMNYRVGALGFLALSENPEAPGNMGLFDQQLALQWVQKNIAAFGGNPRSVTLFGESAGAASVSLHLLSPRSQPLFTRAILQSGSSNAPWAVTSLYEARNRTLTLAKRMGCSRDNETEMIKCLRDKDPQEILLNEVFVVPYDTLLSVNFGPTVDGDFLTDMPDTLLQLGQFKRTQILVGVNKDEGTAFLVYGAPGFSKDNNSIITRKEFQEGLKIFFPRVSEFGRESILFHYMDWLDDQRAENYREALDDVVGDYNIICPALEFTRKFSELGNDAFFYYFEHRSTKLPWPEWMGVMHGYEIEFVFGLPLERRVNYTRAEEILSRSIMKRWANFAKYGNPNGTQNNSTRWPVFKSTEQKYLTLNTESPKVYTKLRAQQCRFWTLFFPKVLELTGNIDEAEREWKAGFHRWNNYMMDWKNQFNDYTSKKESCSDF
Outline: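 BChE (6.85 x10-3 U) in 100 mM sodium phosphate pH 8.0 was preincubated 15 min at 25 °C with compound at several concentrations in methanol. DTNB (0.5 mM) and butyrylthiocholine chloride (0.2 mM) were then added. A412 read every 5 min for 15 min. IC50 derived from percent inhibition versus a methanol blank; mean ± SD of triplicates.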

[1] = Selectivity ratio of IC50 for horse serum BChE to IC50 for electric eel AChE
[2] = target: Cholinesterase (Equus caballus) (UniProt P81908); assay: Inhibition of horse serum BChE at 0.391 ug using butyrylthiocholine chloride as substrate preincubated for 15 mins followed by substrate addition measured every 5 mins for 15 mins by spectrophotometric method relative to control
Chain of Cholinesterase (Equus caballus) (P81908 whole entry): as above
Outline: (§1)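 Ellman colorimetric assay. Compound in methanol (10 µl) was mixed with 150 µl 100 mM sodium phosphate pH 8.0 and BChE (6.85 x10-3 U) and held 15 min at 25 °C. DTNB (0.5 mM) was added, then butyrylthiocholine chloride (0.2 mM) to start the reaction. A412 read every 5 min for 15 min, in triplicate. Percent inhibition = (E−S)/E×100 against a methanol blank.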

[3] = target: Cholinesterase (Equus caballus) (UniProt P81908); assay: Inhibition of horse serum BChE at 0.781 ug using butyrylthiocholine chloride as substrate preincubated for 15 mins followed by substrate addition measured every 5 mins for 15 mins by spectrophotometric method relative to control; outline: as §1
[4] = target: Cholinesterase (Equus caballus) (UniProt P81908); assay: Inhibition of horse serum BChE at 1.563 ug using butyrylthiocholine chloride as substrate preincubated for 15 mins followed by substrate addition measured every 5 mins for 15 mins by spectrophotometric method relative to control; outline: as §1
[5] = target: Cholinesterase (Equus caballus) (UniProt P81908); assay: Inhibition of horse serum BChE at 3.125 ug using butyrylthiocholine chloride as substrate preincubated for 15 mins followed by substrate addition measured every 5 mins for 15 mins by spectrophotometric method relative to control; outline: as §1
[6] = target: Cholinesterase (Equus caballus) (UniProt P81908); assay: Inhibition of horse serum BChE at 6.25 ug using butyrylthiocholine chloride as substrate preincubated for 15 mins followed by substrate addition measured every 5 mins for 15 mins by spectrophotometric method relative to control; outline: as §1
[7] = target: Cholinesterase (Equus caballus) (UniProt P81908); assay: Inhibition of horse serum BChE at 12.5 ug using butyrylthiocholine chloride as substrate preincubated for 15 mins followed by substrate addition measured every 5 mins for 15 mins by spectrophotometric method relative to control
Outline: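 Ellman colorimetric assay. DTNB (0.5 mM) was added, then butyrylthiocholine chloride (0.2 mM) to start the reaction. A412 read every 5 min for 15 min, in triplicate. Percent inhibition = (E−S)/E×100 against a methanol blank.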

[8] = target: Cholinesterase (Equus caballus) (UniProt P81908); assay: Inhibition of horse serum BChE at 25 ug using butyrylthiocholine chloride as substrate preincubated for 15 mins followed by substrate addition measured every 5 mins for 15 mins by spectrophotometric method relative to control; outline: as §1
[9] = target: Acetylcholinesterase (Electrophorus electricus) (UniProt O42275); assay: Inhibition of electric eel AChE at 0.006 ug using acetylthiocholine iodide as substrate preincubated for 15 mins followed by substrate addition measured every 5 mins for 15 mins by spectrophotometric method relative to control
Chain of Acetylcholinesterase (Electrophorus electricus) (O42275 24-633 limits assumed): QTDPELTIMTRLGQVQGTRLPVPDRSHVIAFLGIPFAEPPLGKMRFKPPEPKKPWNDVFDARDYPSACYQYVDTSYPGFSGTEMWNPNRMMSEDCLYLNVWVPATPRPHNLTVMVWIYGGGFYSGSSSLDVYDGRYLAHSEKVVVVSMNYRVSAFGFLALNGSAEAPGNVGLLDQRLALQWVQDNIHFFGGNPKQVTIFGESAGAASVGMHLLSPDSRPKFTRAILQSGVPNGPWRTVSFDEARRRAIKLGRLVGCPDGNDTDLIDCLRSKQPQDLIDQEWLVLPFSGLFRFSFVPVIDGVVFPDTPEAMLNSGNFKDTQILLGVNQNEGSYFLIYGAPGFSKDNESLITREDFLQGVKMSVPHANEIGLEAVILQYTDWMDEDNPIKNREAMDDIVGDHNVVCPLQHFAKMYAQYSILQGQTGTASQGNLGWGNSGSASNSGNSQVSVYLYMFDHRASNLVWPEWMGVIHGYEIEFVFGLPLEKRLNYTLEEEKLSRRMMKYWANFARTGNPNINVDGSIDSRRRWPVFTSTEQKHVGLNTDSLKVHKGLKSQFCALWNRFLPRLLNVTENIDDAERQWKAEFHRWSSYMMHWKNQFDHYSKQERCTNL
Outline: as §1, with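 “AChE (5.32” for “BChE (6.85”, “acetylthiocholine iodide (0.71” for “butyrylthiocholine chloride (0.2”, “Thiolate formation” for “A412”, “read at 412 nm” for “read”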

[10] = target: Acetylcholinesterase (Electrophorus electricus) (UniProt O42275); assay: Inhibition of electric eel AChE at 0.012 ug using acetylthiocholine iodide as substrate preincubated for 15 mins followed by substrate addition measured every 5 mins for 15 mins by spectrophotometric method relative to control
Outline: as §1, with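 “AChE (5.32” for “BChE (6.85”, “acetylthiocholine iodide (0.71” for “butyrylthiocholine chloride (0.2”, “Thiolate formation” for “A412”, “read at 412 nm” for “read”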

Chain of Acetylcholinesterase (O42275 whole entry): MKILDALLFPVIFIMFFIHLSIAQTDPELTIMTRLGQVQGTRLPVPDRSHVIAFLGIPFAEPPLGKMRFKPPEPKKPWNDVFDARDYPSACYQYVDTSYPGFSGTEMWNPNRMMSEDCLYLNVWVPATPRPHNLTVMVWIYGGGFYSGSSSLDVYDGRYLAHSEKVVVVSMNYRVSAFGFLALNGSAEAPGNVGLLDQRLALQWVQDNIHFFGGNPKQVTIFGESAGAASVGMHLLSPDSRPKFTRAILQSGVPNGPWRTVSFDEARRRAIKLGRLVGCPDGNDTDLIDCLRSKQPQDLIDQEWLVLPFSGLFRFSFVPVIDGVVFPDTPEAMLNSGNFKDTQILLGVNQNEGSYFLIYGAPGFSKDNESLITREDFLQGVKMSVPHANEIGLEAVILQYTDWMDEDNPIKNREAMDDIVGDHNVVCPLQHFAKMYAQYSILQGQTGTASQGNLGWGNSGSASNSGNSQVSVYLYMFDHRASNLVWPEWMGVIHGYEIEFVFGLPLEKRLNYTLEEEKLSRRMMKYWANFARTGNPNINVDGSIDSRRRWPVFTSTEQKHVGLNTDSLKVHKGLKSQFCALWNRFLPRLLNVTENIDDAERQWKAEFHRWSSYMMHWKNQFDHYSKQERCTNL

Cc1[nH]nc2c1C(c1ccccc1)c1c(nc3c(c1N)CCCC3)O2 (stereo not given) gave an IC50 (Acetylcholinesterase) of 1230 nM, an IC50 (Cholinesterase) of 36000 nM and a Ratio IC50 [1] of 29.3. For the same compound, the inhibition [2] was 5.38%, the inhibition [3] was 10.7% and the inhibition [4] was 13.6%. The inhibition [5] was 23.9%, the inhibition [6] was 30.7% and the inhibition [7] was 52.5%. For the same compound, the inhibition [8] was 72.9%.

In the case of COc1ccc(C2c3c(n[nH]c3C)Oc3nc4c(c(N)c32)CCCC4)c(OC)c1 (stereo not given), the IC50 (Acetylcholinesterase) is reported as 260 nM, the IC50 (Cholinesterase) is reported as 31100 nM and the Ratio IC50 [1] is reported as 120. For the same compound, the inhibition [3] was 17.8%, the inhibition [4] was 37.1% and the inhibition [5] was 43%. It also gave an inhibition [6] of 55.8%, an inhibition [7] of 62.8% and an inhibition [8] of 80.8%.

With Cc1[nH]nc2c1C(c1cc([N+](=O)[O-])ccc1Cl)c1c(nc3c(c1N)CCCC3)O2 (stereo not given) the IC50 (Acetylcholinesterase) was 1040 nM, the IC50 (Cholinesterase) was 2500 nM and the Ratio IC50 [1] was 2.4. It also gave an inhibition [2] of 5.53%, an inhibition [3] of 10.2% and an inhibition [4] of 13.9%. For the same compound, the inhibition [5] was 21.6%, the inhibition [6] was 35.6% and the inhibition [7] was 54.2%. It also gave an inhibition [8] of 71.9%.

Cc1ccc(C2c3c(n[nH]c3C)Oc3nc4c(c(N)c32)CCCC4)c(C)c1 (stereo not given) gave an IC50 (Acetylcholinesterase) of 290 nM, an IC50 (Cholinesterase) of 39000 nM and a Ratio IC50 [1] of 135. For the same compound, the inhibition [5] was 13.3%, the inhibition [6] was 44.8% and the inhibition [7] was 49.7%. It also gave an inhibition [8] of 51.9%.

For Cc1[nH]nc2c1C(c1ccc(Br)cc1)c1c(nc3c(c1N)CCCC3)O2 (stereo not given), the IC50 (Acetylcholinesterase) was 1800 nM, the IC50 (Cholinesterase) was 11600 nM and the Ratio IC50 [1] was 6.47. For the same compound, the inhibition [2] was 13.1%, the inhibition [3] was 17.4% and the inhibition [4] was 37.9%. It also gave an inhibition [5] of 43.1%, an inhibition [6] of 58.5% and an inhibition [7] of 60.5%. For the same compound, the inhibition [8] was 69.9%.

For Cc1[nH]nc2c1C(c1ccc(-c3ccccc3)cc1)c1c(nc3c(c1N)CCCC3)O2 (stereo not given), the IC50 (Acetylcholinesterase) was 44 nM, the IC50 (Cholinesterase) was > 61200 nM and the Ratio IC50 [1] was > 1390. It also gave an inhibition [9] of 34.4%, an inhibition [10] of 43% and an inhibition [6] of 11.8%. The inhibition [7] was 14.1% and the inhibition [8] was 20.6%.

Work on Cc1[nH]nc2c1C(c1c(Cl)cccc1[N+](=O)[O-])c1c(nc3c(c1N)CCCC3)O2 (stereo not given) yielded an IC50 (Acetylcholinesterase) of 1770 nM, an IC50 (Cholinesterase) of 1840 nM and a Ratio IC50 [1] of 1.04. The inhibition [2] was 37.6%, the inhibition [3] was 52.1% and the inhibition [4] was 66.2%. The inhibition [5] was 85.3%, the inhibition [6] was 86.5% and the inhibition [7] was 94.3%. It also gave an inhibition [8] of 98.7%.

COc1ccc2ccccc2c1C1c2c(n[nH]c2C)Oc2nc3c(c(N)c21)CCCC3 (stereo not given) gave an IC50 (Acetylcholinesterase) of 130 nM, an IC50 (Cholinesterase) of 11300 nM and a Ratio IC50 [1] of 87.3. The inhibition [9] was 12.6%, the inhibition [10] was 16.1% and the inhibition [2] was 2.86%. The inhibition [3] was 7.31%, the inhibition [4] was 25.1% and the inhibition [5] was 47.9%. The inhibition [6] was 51.9%, the inhibition [7] was 63% and the inhibition [8] was 70%.

In the case of Cc1[nH]nc2c1C(c1ccc(Cl)cc1)c1c(nc3c(c1N)CCCC3)O2 (stereo not given), the IC50 (Acetylcholinesterase) is reported as 1660 nM, the IC50 (Cholinesterase) is reported as > 68200 nM and the Ratio IC50 [1] is reported as > 41. For the same compound, the inhibition [2] was 20.8%, the inhibition [3] was 23% and the inhibition [4] was 23.4%. For the same compound, the inhibition [5] was 27.9%, the inhibition [6] was 31.7% and the inhibition [7] was 45.8%. It also gave an inhibition [8] of 46.9%.

Compound COc1ccc2c3c1O[C@H]1C[C@@H](O)C=C[C@@]31CCN(C)C2 has an inhibition [2] of 11.1%, an inhibition [3] of 21% and an inhibition [4] of 55.2%. It also gave an inhibition [5] of 63.9% and an inhibition [8] of 97%.

For Cc1[nH]nc2c1C(c1ccc([N+](=O)[O-])cc1)c1c(nc3c(c1N)CCCC3)O2 (stereo not given), the IC50 (Acetylcholinesterase) was 5800 nM, the IC50 (Cholinesterase) was 2730 nM and the Ratio IC50 [1] was 0.47. The inhibition [2] was 24.9%, the inhibition [3] was 37.9% and the inhibition [4] was 66.8%. For the same compound, the inhibition [5] was 75.1%, the inhibition [6] was 90.3% and the inhibition [7] was 92.6%. It also gave an inhibition [8] of 93.2%.

With CSc1ccc(C2c3c(n[nH]c3C)Oc3nc4c(c(N)c32)CCCC4)cc1 (stereo not given) the IC50 (Acetylcholinesterase) was 58 nM, the IC50 (Cholinesterase) was > 66000 nM and the Ratio IC50 [1] was > 1140. The inhibition [9] was 30.4%, the inhibition [10] was 36.9% and the inhibition [2] was 0.11%. The inhibition [3] was 10.1%, the inhibition [4] was 23.7% and the inhibition [5] was 31%. The inhibition [6] was 36.6%, the inhibition [7] was 44.5% and the inhibition [8] was 46.7%.

For Cc1[nH]nc2c1C(c1cccnc1)c1c(nc3c(c1N)CCCC3)O2 (stereo not given), the IC50 (Acetylcholinesterase) was 330 nM, the IC50 (Cholinesterase) was 4260 nM and the Ratio IC50 [1] was 12.9. For the same compound, the inhibition [9] was 6.61%, the inhibition [10] was 13.1% and the inhibition [2] was 18.2%. It also gave an inhibition [3] of 41.6%, an inhibition [4] of 53.9% and an inhibition [5] of 57.1%. The inhibition [6] was 72%, the inhibition [7] was 74.2% and the inhibition [8] was 84.8%.
